Results from ChEMBL document CHEMBL1157546, “3-(2-Aminocarbonylphenyl)propanoic acid analogs as potent and selective EP3 receptor antagonists. part 2: optimization of the side chains to improve in vitro and in vivo potencies” (Bioorg Med Chem, 2010).

How the values were obtained:
[1] = target: T1, Prostaglandin E2 receptor EP3 subtype (Mus musculus, UniProt P30557); experiment: Displacement of [3H]PGE2 from mouse EP3 receptor expressed in CHO cell membrane; format: cell membranes
T1 sequence (P30557 whole entry): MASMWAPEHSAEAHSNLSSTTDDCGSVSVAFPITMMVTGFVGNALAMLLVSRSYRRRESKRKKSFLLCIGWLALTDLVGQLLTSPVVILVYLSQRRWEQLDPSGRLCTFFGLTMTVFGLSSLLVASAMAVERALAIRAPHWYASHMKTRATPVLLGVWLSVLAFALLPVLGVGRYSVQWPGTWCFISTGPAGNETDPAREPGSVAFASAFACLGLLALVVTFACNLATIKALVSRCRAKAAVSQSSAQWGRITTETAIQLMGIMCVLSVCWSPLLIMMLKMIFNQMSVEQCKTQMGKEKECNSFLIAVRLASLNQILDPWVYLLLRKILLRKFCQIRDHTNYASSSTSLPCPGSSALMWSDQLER

[2] = target: T1, Prostaglandin E2 receptor EP3 subtype; experiment: Antagonist activity at mouse EP3 receptor expressed in CHO cells assessed as inhibition of PGE2-induced increase intracellular calcium level in presence of 1% BSA by fluorimetry; format: functional, cell-based
Method in brief: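 CHO cells expressing mouse EP3 seeded at 1 × 10⁴ cells/well and grown two days in 10% FBS/αMEM (37 °C, 5% CO2). Loaded 1 h with Fura 2/AM, indomethacin and 2.5 mM probenecid, rinsed, then held 1 h dark at room temperature in HBSS with 1% BSA and 10 mM HEPES. Compound added with 10 nM PGE2. Ca²⁺ read at 340/380 nm excitation, 500 nm emission; % inhibition relative to the PGE2 response without compound.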

Rattus norvegicus [3] = experiment: Inhibition of PGE2-induced uterine contraction in intraduodenally dosed pregnant rat at 0.3 mg/kg; format: functional; settings: route intraduodenal
Method in brief: (§1)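 Pregnant rats with uterine pressure recorded by transducer. Once spontaneous motility was stable, compound in 0.5% methylcellulose (5 mL/kg) or vehicle given intraduodenally. PGE2 given iv 30 min later.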

Rattus norvegicus [4] = experiment: Inhibition of PGE2-induced uterine contraction in intraduodenally dosed pregnant rat at 1 mg/kg; format: functional; settings: route intraduodenal; method in brief: as §1
[5] = target: T2, Prostaglandin E2 receptor EP1 subtype (Mus musculus, UniProt P35375); experiment: Displacement of [3H]PGE2 from mouse EP1 receptor expressed in CHO cell membrane; format: cell membranes
T2 sequence (P35375 whole entry): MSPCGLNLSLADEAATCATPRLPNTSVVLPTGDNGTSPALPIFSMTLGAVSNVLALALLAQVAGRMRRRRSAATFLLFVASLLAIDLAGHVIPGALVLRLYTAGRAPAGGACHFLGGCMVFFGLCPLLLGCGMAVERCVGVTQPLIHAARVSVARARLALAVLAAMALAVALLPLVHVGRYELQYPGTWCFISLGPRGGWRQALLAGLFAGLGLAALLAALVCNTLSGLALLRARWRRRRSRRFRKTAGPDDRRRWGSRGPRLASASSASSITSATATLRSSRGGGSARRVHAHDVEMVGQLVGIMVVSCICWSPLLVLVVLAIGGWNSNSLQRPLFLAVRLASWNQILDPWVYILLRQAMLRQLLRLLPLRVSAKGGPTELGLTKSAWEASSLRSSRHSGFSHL

[6] = target: Prostaglandin E2 receptor EP2 subtype (Mus musculus, UniProt Q62053); experiment: Displacement of [3H]PGE2 from mouse EP2 receptor expressed in CHO cell membrane; format: cell membranes
Prostaglandin E2 receptor EP2 subtype, sequence (Q62053 whole entry): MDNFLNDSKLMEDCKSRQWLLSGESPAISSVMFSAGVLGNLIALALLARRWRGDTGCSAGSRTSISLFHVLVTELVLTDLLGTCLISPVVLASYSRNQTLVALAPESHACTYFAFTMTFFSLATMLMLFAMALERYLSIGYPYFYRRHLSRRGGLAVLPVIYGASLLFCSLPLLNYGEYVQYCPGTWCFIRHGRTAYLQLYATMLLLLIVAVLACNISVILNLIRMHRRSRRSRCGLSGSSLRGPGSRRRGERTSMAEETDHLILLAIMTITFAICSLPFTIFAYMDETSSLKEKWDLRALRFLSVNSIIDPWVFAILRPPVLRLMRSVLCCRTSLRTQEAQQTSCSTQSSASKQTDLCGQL

[7] = target: Prostaglandin E2 receptor EP4 subtype (Mus musculus, UniProt P32240); experiment: Displacement of [3H]PGE2 from mouse EP4 receptor expressed in CHO cell membrane; format: cell membranes
Prostaglandin E2 receptor EP4 subtype, sequence (P32240 whole entry): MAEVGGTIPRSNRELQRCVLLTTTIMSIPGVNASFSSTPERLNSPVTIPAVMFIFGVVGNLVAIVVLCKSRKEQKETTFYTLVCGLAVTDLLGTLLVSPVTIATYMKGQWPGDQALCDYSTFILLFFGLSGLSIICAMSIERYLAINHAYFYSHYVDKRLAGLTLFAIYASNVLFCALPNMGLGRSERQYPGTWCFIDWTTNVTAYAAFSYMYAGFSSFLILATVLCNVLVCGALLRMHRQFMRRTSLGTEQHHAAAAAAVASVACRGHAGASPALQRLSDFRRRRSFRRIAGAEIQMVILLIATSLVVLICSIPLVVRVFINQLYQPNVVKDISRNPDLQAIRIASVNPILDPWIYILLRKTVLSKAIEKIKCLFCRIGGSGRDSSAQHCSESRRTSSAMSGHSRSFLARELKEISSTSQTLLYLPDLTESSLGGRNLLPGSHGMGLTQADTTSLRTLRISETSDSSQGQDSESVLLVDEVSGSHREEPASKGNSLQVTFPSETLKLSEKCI

Rattus norvegicus [8] = experiment: Inhibition of PGE2-induced uterine contraction in intraduodenally dosed pregnant rat at 0.1 mg/kg; format: functional; settings: route intraduodenal; method in brief: as §1
[9] = AUC in rat at […], iv; format: ADME, organism-based; design: dose 1.2 mg/kg, route intravenous; settings: plasma
[10] = AUC in rat at 11 mg/kg, po; format: ADME, organism-based; design: dose 11 mg/kg, route oral; settings: plasma
[11] = Volume of distribution at steady state in rat at […], iv; format: ADME, organism-based; design: dose 1.2 mg/kg, route intravenous; settings: in vivo, read-out: Vdss
[12] = Cmax in rat at 11 mg/kg, po; format: ADME, organism-based; design: dose 11 mg/kg, route oral; settings: in vivo
[13] = Oral bioavailability in rat at 11 mg/kg, po; format: ADME, organism-based; settings: in vivo
[14] = AUC in rat at 13 mg/kg, po; format: ADME, organism-based; design: dose 13 mg/kg, route oral; settings: plasma
[15] = Cmax in rat at 13 mg/kg, po; format: ADME, organism-based; design: dose 13 mg/kg, route oral; settings: in vivo
[16] = Oral bioavailability in rat at 13 mg/kg, po; format: ADME, organism-based; settings: in vivo

| SMILES | Ki [1] [nM] | IC50 [2] [nM] | other results |
| --- | --- | --- | --- |
| Cc1ccc(OCc2ccc(CCC(=O)O)c(C(=O)NC(CC(C)C)c3cc(C)cc(C)c3)c2)cc1 (centres undefined) | 0.67 | 16 |  |
| COc1ccc(C(CC(C)C)NC(=O)c2cc(COc3ccccc3)ccc2CCC(=O)O)cc1OC (centres undefined) | 0.5 | 24 |  |
| CC(C)CC(NC(=O)c1cc(COc2ccccc2)ccc1CCC(=O)O)c1cccc(C(F)(F)F)c1 (centres undefined) | 0.39 | 39 |  |
| COc1ccc(C(CC(C)C)NC(=O)c2cc(COc3cccc(C#N)c3)ccc2CCC(=O)O)cc1OC (centres undefined) | 0.67 | 3.7 |  |
| COc1ccc(C(CC(C)C)NC(=O)c2cc(COc3ccccc3)ccc2CCC(=O)O)cc1 (centres undefined) | 0.36 | 59 |  |
| CC(C)CC(NC(=O)c1cc(COc2ccccc2)ccc1CCC(=O)O)c1ccc(Cl)cc1 (centres undefined) | 0.28 | 51 |  |
| CC(C)CC(NC(=O)c1cc(COc2ccccc2)ccc1CCC(=O)O)c1ccc2c(c1)OCCO2 (centres undefined) | 0.44 | 19 |  |
| CC(C)CC(NC(=O)c1cc(COc2ccccc2)ccc1CCC(=O)O)c1ccc(C(F)(F)F)c(F)c1 (centres undefined) | 0.7 | 53 |  |
| Cc1cc(C)cc(C(CC(C)C)NC(=O)c2cc(COc3ccc(C#N)cc3)ccc2CCC(=O)O)c1 (centres undefined) | 0.46 | 16 |  |
| Cc1cc(C(CC(C)C)NC(=O)c2cc(COc3ccccc3)ccc2CCC(=O)O)ccc1F (centres undefined) | 0.16 | 18 | inhibition in vivo at 0.3 mg/kg (Rattus norvegicus [3]): 31%; inhibition in vivo at 1 mg/kg (Rattus norvegicus [4]): 73%; Ki [5]: > 10000 nM; Ki [6]: > 10000 nM; Ki [7]: 630 nM |
| Cc1ccc(C(CC(C)C)NC(=O)c2cc(COc3ccccc3)ccc2CCC(=O)O)cc1 (centres undefined) | 0.63 | 51 |  |
| CC(C)CC(NC(=O)c1cc(COc2ccccc2)ccc1CCC(=O)O)c1ccc(F)c(F)c1 (centres undefined) | 0.4 | 47 |  |
| COc1cccc(OCc2ccc(CCC(=O)O)c(C(=O)NC(CC(C)C)c3cc(C)cc(C)c3)c2)c1 (centres undefined) | 0.27 | 3.2 |  |
| CC(C)CC(NC(=O)c1cc(COc2cccc(C#N)c2)ccc1CCC(=O)O)c1ccc(F)cc1 (centres undefined) | 0.17 | 7.1 |  |
| Cc1cc(C)cc(C(CC(C)C)NC(=O)c2cc(COc3cccc(F)c3F)ccc2CCC(=O)O)c1 (centres undefined) | 0.15 | 3.6 |  |
| Cc1cc(C)cc(C(CC(C)C)NC(=O)c2cc(COc3ccccc3C)ccc2CCC(=O)O)c1 (centres undefined) |  |  | inhibition in vivo at 0.3 mg/kg (Rattus norvegicus [3]): 62%; inhibition in vivo at 1 mg/kg (Rattus norvegicus [4]): 83% |
| Cc1cc(C)cc(C(CC(C)C)NC(=O)c2cc(COc3ccccc3)ccc2CCC(=O)O)c1 (centres undefined) |  |  | inhibition in vivo at 0.3 mg/kg (Rattus norvegicus [3]): 28% |
| Cc1cccc(C(CC(C)C)NC(=O)c2cc(COc3ccccc3)ccc2CCC(=O)O)c1 (centres undefined) | 0.3 | 37 |  |
| CC(C)CC(NC(=O)c1cc(COc2ccccc2)ccc1CCC(=O)O)c1cccc(F)c1 (centres undefined) | 0.2 | 40 |  |
| Cc1cc(C)cc(C(CC(C)C)NC(=O)c2cc(COc3c(F)cccc3F)ccc2CCC(=O)O)c1 (centres undefined) | 1.3 | 59 |  |
| CC(C)CC(NC(=O)c1cc(COc2ccccc2)ccc1CCC(=O)O)c1ccc(C(F)(F)F)cc1 (centres undefined) | 0.76 | 32 |  |
| Cc1cc(C)cc(C(CC(C)C)NC(=O)c2cc(COc3cc(F)ccc3F)ccc2CCC(=O)O)c1 (centres undefined) |  |  | inhibition in vivo at 0.1 mg/kg (Rattus norvegicus [8]): 48%; inhibition in vivo at 0.3 mg/kg (Rattus norvegicus [3]): 93%; inhibition in vivo at 1 mg/kg (Rattus norvegicus [4]): 98%; AUC [9]: 470 ng·h/mL; AUC [10]: 850 ng·h/mL; Vd [11]: 1.43 L/kg; Cmax [12]: 520 ng/mL; bioavailability [13]: 19% |
| COc1ccc(C(CC(C)C)NC(=O)c2cc(COc3ccccc3)ccc2CCC(=O)O)cc1F (centres undefined) | 0.14 | 42 |  |
| CC(C)CC(NC(=O)c1cc(COc2ccccc2)ccc1CCC(=O)O)c1cc(F)cc(C(F)(F)F)c1 (centres undefined) | 0.45 | 15 |  |
| COc1ccccc1C(CC(C)C)NC(=O)c1cc(COc2ccccc2)ccc1CCC(=O)O (centres undefined) | 1.2 | 190 |  |
| Cc1cc(C)cc(C(CC(C)C)NC(=O)c2cc(COc3cccc(F)c3)ccc2CCC(=O)O)c1 (centres undefined) |  |  | inhibition in vivo at 0.3 mg/kg (Rattus norvegicus [3]): 66%; inhibition in vivo at 1 mg/kg (Rattus norvegicus [4]): 84%; AUC [9]: 440 ng·h/mL; AUC [14]: 1090 ng·h/mL; Vd [11]: 1.32 L/kg; Cmax [15]: 390 ng/mL; bioavailability [16]: 23% |
| Cc1cc(C)cc(C(CC(C)C)NC(=O)c2cc(COc3cccc(C#N)c3)ccc2CCC(=O)O)c1 (centres undefined) |  |  | inhibition in vivo at 0.3 mg/kg (Rattus norvegicus [3]): 55%; inhibition in vivo at 1 mg/kg (Rattus norvegicus [4]): 95% |
| Cc1cc(C)cc(C(CC(C)C)NC(=O)c2cc(COc3ccc(F)cc3)ccc2CCC(=O)O)c1 (centres undefined) | 0.25 | 5.4 |  |
| COc1cccc(C(CC(C)C)NC(=O)c2cc(COc3ccccc3)ccc2CCC(=O)O)c1 (centres undefined) | 0.13 | 21 |  |

Further lines, with some results ahead:

| Ki [1] [nM] | IC50 [2] [nM] | SMILES | other results |
| --- | --- | --- | --- |
| 0.16 | 11 | COc1ccc(C(CC(C)C)NC(=O)c2cc(COc3ccccc3)ccc2CCC(=O)O)cc1C (centres undefined) |  |
| 0.1 | 13 | Cc1cc(C)cc(C(CC(C)C)NC(=O)c2cc(COc3ccccc3F)ccc2CCC(=O)O)c1 (centres undefined) |  |
| 0.94 | 230 | Cc1ccccc1C(CC(C)C)NC(=O)c1cc(COc2ccccc2)ccc1CCC(=O)O (centres undefined) |  |
| 0.19 | 10 | Cc1cc(C)cc(C(CC(C)C)NC(=O)c2cc(COc3cc(F)cc(F)c3)ccc2CCC(=O)O)c1 (centres undefined) |  |
| 0.2 | 6.6 | Cc1cccc(C(CC(C)C)NC(=O)c2cc(COc3cccc(C#N)c3)ccc2CCC(=O)O)c1 (centres undefined) |  |
| 0.93 | 20 | CC(C)CC(NC(=O)c1cc(COc2ccccc2)ccc1CCC(=O)O)c1ccc(F)cc1 (centres undefined) |  |
| 0.26 | 25 | CC(C)CC(NC(=O)c1cc(COc2ccccc2)ccc1CCC(=O)O)c1ccc(F)c(Cl)c1 (centres undefined) |  |
| 0.11 | 4.2 | Cc1cccc(OCc2ccc(CCC(=O)O)c(C(=O)NC(CC(C)C)c3cc(C)cc(C)c3)c2)c1 (centres undefined) |  |
| 0.13 | 3.2 | COc1cccc(C(CC(C)C)NC(=O)c2cc(COc3cccc(C#N)c3)ccc2CCC(=O)O)c1 (centres undefined) |  |
| 0.34 | 5.7 | Cc1cc(C)cc(C(CC(C)C)NC(=O)c2cc(COc3ccc(F)c(F)c3)ccc2CCC(=O)O)c1 (centres undefined) |  |
| 0.3 | 19 | CC(C)CC(NC(=O)c1cc(COc2ccccc2)ccc1CCC(=O)O)c1cc(F)cc(F)c1 (centres undefined) |  |
| 1.4 | 130 | CC(C)CC(NC(=O)c1cc(COc2ccccc2)ccc1CCC(=O)O)c1ccccc1F (centres undefined) |  |
| 0.17 | 16 | Cc1ccc(C(CC(C)C)NC(=O)c2cc(COc3ccccc3)ccc2CCC(=O)O)cc1C (centres undefined) |  |
| 0.18 | 35 | CC(C)CC(NC(=O)c1cc(COc2ccccc2)ccc1CCC(=O)O)c1cccc(Cl)c1 (centres undefined) |  |
| 0.2 | 2.8 | Cc1cc(C(CC(C)C)NC(=O)c2cc(COc3cccc(C#N)c3)ccc2CCC(=O)O)ccc1F (centres undefined) |  |
| 0.2 | 67 | Cc1ccc(C(CC(C)C)NC(=O)c2cc(COc3ccccc3)ccc2CCC(=O)O)cc1F (centres undefined) |  |
| 0.62 | 30 | Cc1cc(C)cc(C(CC(C)C)NC(=O)c2cc(COc3ccc(Cl)cc3)ccc2CCC(=O)O)c1 (centres undefined) |  |
| 0.35 | 9.4 | Cc1cc(C)cc(C(CC(C)C)NC(=O)c2cc(COc3ccccc3C#N)ccc2CCC(=O)O)c1 (centres undefined) |  |
